High-throughput results from PubChem BioAssay.
Phagocytosis inh: blocks phagocytosis by macrophages. J774A.1 macrophage IgG-bead phagocytosis, imaging. inhibition, % at 5 µM. 0.07% of 110,000 active. AID 1029;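 active = inhibition above the mean of the plate negative controls plus 5 SD, cut at about 13% in these data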;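 note: phagocytic index as fraction of beads internalized from green versus red external bead signal; plate controls were DMSO negative control for no effect and cytochalasin-D positive control for full effect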
MRP resist rev: compounds reversing MRP-mediated drug resistance. H69AR cells + 2 uM doxorubicin, CellTiter-Glo, 72 h. differential viability (reversal), % at 10 µM. 0.04% of 85,000 active. AID 602;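 active = viability drop by adding the cancer drug above about 55%, with treated viability meeting a 40% cutoff, limit read from the data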;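 note: viability without doxorubicin minus viability with 2 µM doxorubicin for each compound; larger differential means the compound sensitizes cells more to doxorubicin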
Yeast growth inh: reduces growth of yeast BB579 in restrictive medium; S. cerevisiae BB579 growth, OD615, 48 h; inhibition, % at 10 µM; 0.51% of 140,000 active; AID 804;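 active = inhibition above a set limit, 3 SD over the mean compound inhibition, cut at about 44% in these data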
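Material: Saccharomyces cerevisiae DeaD strain BB579, replicative lifespan model yeast; buffer or medium: CSMM-D restrictive synthetic medium containing dextrose (glucose); compound: 10 µM single dose, DMSO 0.25%; timing: 48 h compound exposure at 30 °C after 4 h preincubation; signal: turbidity as optical density at 615 nm; benchmarks: positive control amphotericin B 10 µg/mL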
Yeast life ext: yeast lifespan extension | AID 775 | 0.68% of 130,000 active | S. cerevisiae growth with nicotinamide, OD615; deaD strain in restrictive glucose medium | inhibition of the nicotinamide effect, % at 10 µM;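 active = inhibition above a set limit, placed 3 SD over the median of all compounds, cut at about 26% in these data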;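 note: 0% = nicotinamide-treated wells and 100% = cells grown without nicotinamide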
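assay system = DeaD-strain S. cerevisiae | buffer or medium = restrictive glucose medium | reagent = 1.5 mM nicotinamide | compound = 10 µM single point, 0.25% DMSO | incubation = 48 h compound exposure at 30 °C, humidified | signal = OD615 measurement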
MRP1 act: MRP-1 activation; H69AR cells + doxorubicin, viability rescue, CellTiter-Glo; viability increase, % at 10 µM; 0.61% of 140,000 active;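 active = viability gain under doxorubicin at or above a set limit, the compound median plus 3 SD, cut at about 4.7% in these data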;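 note: MRP-1 overexpressing cells given doxorubicin 25 µM after compound pretreatment; 18-22 h compound pretreatment then 72 h with doxorubicin before readout; 0% = doxorubicin-only wells and 100% = vehicle-treated cells without doxorubicin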
SDO1 yeast rescue: compounds rescuing growth of sdo1-depleted yeast, bone marrow failure model; S. cerevisiae sdo1-depleted JHY4D growth rescue, OD600 30 h; stronger effect = higher value; pdr5 snq2 efflux-pump mutant strain; z-score at 10 µM; 0.21% of 140,000 active; AID 817;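 active = z-score above 3 at both the 24 hr and the 30 hr optical density reads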;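 note: z-score against mean and SD of all compound wells on the same plate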
* marks the source's active call; other numbers are inactive results; / = no result given; [ ] = remark or other dose. Hits are enriched below; roughly 2.1% of the tested compounds scored in any of these assays.

SMILES | Phagocytosis inh | MRP resist rev | Yeast growth inh | Yeast life ext | MRP1 act | SDO1 yeast rescue
O=S(=O)(NC1CC2CCC1C2)c1ccc(Br)s1 (configuration not stated) | 0 | -7 | 98* | -29 | -1 | -1.3
CCc1ccc(C(CC(=O)c2ccc(Cl)cc2)C(=O)O)cc1 (configuration not stated) | / | / | -69 | 31* | 0 | 1
CC1(C)Cc2c(sc3nnn(Cc4ccc(Cl)cc4)c(=O)c23)CO1 | 38*[artifact] | / | -33 | 1 | 7.4* | -1.6
CCCCOc1ccc(C2(C(=O)O)CCCC2)cc1 | 0 | 8 | -12 | 8 | -2 | -0.75
CC(C)Cn1cnc2c(c(-c3ccccc3)c(-c3ccccc3)n2Cc2ccco2)c1=N | -1 | 0 | -39 | 28* | -3 | -2.5
O=C(NC(=S)Nc1ccccc1N1CCCCC1)c1ccc(-c2cccc([N+](=O)[O-])c2)o1 | 2 | -2 | -45 | -2 | 8.0* | -0.34
COc1ccc(-c2nnc3c4ccccc4c(C)nn23)cc1 | 2 | -19 | 49* | -5 | -5 | -1.6
CC(CN1CCN(C)CC1)OC(=O)c1ccccc1 (configuration not stated) | / | -17 | -45 | 2 | 1 | 0.57
Cc1nn(C(C)(C)C)c(OC(=O)c2ccco2)c1Sc1ccccc1 | / | -4 | -33 | 47 | -1 | -0.92
CN1C(=S)N(c2ccccc2)C(=O)/C1=C/c1ccco1 | -3 | / | -33 | -4 | -2 | -0.36
O=C(O)CCCCCNS(=O)(=O)c1c(Cl)cccc1Cl | -1 | 2 | -22 | -13 | -2 | 0.72
CCCCCCCCCOC(=O)C(CC(=O)O)N1CCOCC1 (configuration not stated) | 0 | 8 | -41 | 29* | -2 | -2.1
CCCn1c(Nc2nc3ccccc3n2C)nc2ccccc21 | -4 | 0 | 90* | -30 | -6 | 1.1
O=C1c2cc([N+](=O)[O-])cc3cc([N+](=O)[O-])cc(c23)C(=O)N1c1ccccn1 | / | / | -16 | 32* | -5 | -0.49
Cc1ccc2c(NC(=O)C3CC3)c(C)ccc2n1 | -1 | 10 | -55 | 3 | 1 | 0.43
O=C(COc1ccc(S(=O)(=O)N2CCOCC2)cc1)NC1CCCC1 | / | -3 | -37 | 18 | -1 | 0.27
COc1ccccc1NC(=O)CCC(=O)c1ccc(-c2ccccc2)cc1 | -11 | / | -14 | 0 | 0 | -0.18
COc1ccc(C(=O)NCc2ccccc2)cc1S(=O)(=O)N1CCCc2ccccc21 | / | / | -36 | -8 | 5.4* | -1.1
O=c1cc(-c2ccccc2)nc2nc(SCc3ccccc3)[nH]n12 | 0 | -7 | -33 | -10 | -2 | 1.4
O=C1c2ccccc2C(=O)N1CCSc1nnc(-c2ccco2)n1Cc1ccccc1 | 0 | 18 | -60 | 1 | -1 | 0.61
CSC1=NSC2=NC(=O)/C(=C\c3cccs3)C(=N)N12 | / | / | -5 | 43* | -3 | 1.1
O=C(CN1C(=O)COc2ccccc21)N1CCc2ccccc21 | 0 | 6 | -30 | -8 | -4 | -0.41
Cc1c(C(=O)Nc2nnc(C(F)(F)F)s2)oc2ccccc12 | / | -20 | -21 | / | 8.9* | 1
CCO/N=C(/C)c1c(O)cc(C(C)(C)C)n(-c2ccccc2)c1=O | 5 | / | -29 | 7 | 0 | 0.09
CC(C)(C)c1ccccc1OCC(=O)Nc1ncn[nH]1 | 0 | -4 | -36 | -3 | 2 | -0.08
SMILES | Phagocytosis inh | MRP resist rev | Yeast growth inh | Yeast life ext | MRP1 act | SDO1 yeast rescue
CN(C)c1ccc(S(=O)(=O)c2ccc(Cl)cc2)cc1 | 1 | 3 | -12 | 71* | -3 | -0.68
CCOC(=O)c1ccc(N=C2NC(=O)CS2)cc1 | 0 | 8 | -28 | -15 | 0 | 0.04
C/C(=C\C(=S)Nc1ccccc1)Nc1ccc2ccccc2c1 | -4 | / | -12 | 1 | -4 | -0.91
CCCCc1ccc(NS(=O)(=O)c2cccs2)cc1 | 1 | -2 | 58* | -22 | -2 | -2.8
Cc1ccc(N=Cc2c(O)ccc3ccccc23)cc1F | -1 | / | 5 | 36* | -2 | -0.41
COc1ccc(NC(=O)CC2C(=O)N(c3ccc(F)cc3)C(=S)N2NC(=O)c2ccc(Cl)cc2)cc1 (configuration not stated) | -3 | / | -7 | 5 | 4.8* | -0.26
